Assays:
Rattus norvegicus [1] = assay: Percent fall in systolic blood pressure, directly measured on carotid (iv on the jugular vein) of spontaneously hypertensive rats at 1 mg/kg after 15 minutes; format: functional, Artery
How it was run: (§1)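 Anesthetized (sodium pentobarbital, 70 mg/kg) male and female Okamoto SHR, 8 weeks old, 300–350 g. Given iv into the jugular vein in normal saline. Arterial pressure and cardiac rhythm are recorded directly from the carotid by polygraph at set times after dosing. Each is expressed as percent change from the pre-dose control value.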

Rattus norvegicus [2] = assay: Percent fall in systolic blood pressure, directly measured on carotid (iv on the jugular vein) of spontaneously hypertensive rats at 1 mg/kg after 90 minutes; format: functional, Artery; how it was run: as §1
Rattus norvegicus [3] = assay: Percent fall in systolic blood pressure, directly measured on carotid (iv on the jugular vein) of spontaneously hypertensive rats at 1 mg/kg after 75 minutes; format: functional, Artery; how it was run: as §1
Rattus norvegicus [4] = assay: Percent fall in systolic blood pressure, directly measured on carotid (iv on the jugular vein) of spontaneously hypertensive rats at 1 mg/kg after 30 minutes; format: functional, Artery; how it was run: as §1
Rattus norvegicus [5] = assay: Percent fall in systolic blood pressure, directly measured on carotid (iv on the jugular vein) of spontaneously hypertensive rats at 1 mg/kg after 10 minutes; format: functional, Artery; how it was run: as §1
Rattus norvegicus [6] = assay: Percent fall in systolic blood pressure, directly measured on carotid (iv on the jugular vein) of spontaneously hypertensive rats at 1 mg/kg after 60 minutes; format: functional, Artery; how it was run: as §1
Rattus norvegicus [7] = assay: Percent fall in systolic blood pressure, directly measured on carotid (iv on the jugular vein) of spontaneously hypertensive rats at 1 mg/kg after 45 minutes; format: functional, Artery; how it was run: as §1
Rattus norvegicus [8] = assay: Percent fall in systolic blood pressure, directly measured on carotid (iv on the jugular vein) of spontaneously hypertensive rats at 1 mg/kg after 5 minutes; format: functional, Artery; how it was run: as §1
Rattus norvegicus [9] = assay: Antihypertensive activity in spontaneously hypertensive rats (SHR) measured by percentage fall in cardiac rhythm (CR) at 25 mg/kg administered intraperitoneally at 3 h; format: functional, Heart; details: route intraperitoneal
How it was run: (§2)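 Unanesthetized Okamoto-strain SHR, male and female, 8 weeks old, 300–350 g, systolic pressure ≥190 mmHg, heart rate 400–650 beats/min; five animals per dose. Given ip at 2.5 mL/kg, dissolved or suspended in normal saline or saline with 0.2% (carboxymethyl)cellulose and 1.0% Tween 80. Tail AP and CR recorded by mechanical transduction at set times; reported as percentage fall from control.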

Rattus norvegicus [10] = assay: Antihypertensive activity in spontaneously hypertensive rats (SHR) measured by percentage fall in arterial pressure (AP) at 25 mg/kg administered intraperitoneally at 3 h; format: functional, Artery; details: route intraperitoneal; how it was run: as §2
Rattus norvegicus [11] = assay: Antihypertensive activity in spontaneously hypertensive rats (SHR) measured by percentage fall in arterial pressure (AP) at 25 mg/kg administered intraperitoneally at 24 h;No significance; format: functional, organism-based; parameters: dose 25 mg/kg; details: Artery; how it was run: as §2
Rattus norvegicus [12] = assay: Antihypertensive activity in spontaneously hypertensive rats (SHR) measured by percentage fall in cardiac rhythm (CR) at 25 mg/kg administered intraperitoneally at 24 h;No significance; format: functional, organism-based; parameters: dose 25 mg/kg; details: Heart; how it was run: as §2
Rattus norvegicus [13] = assay: Antihypertensive activity in spontaneously hypertensive rats (SHR) measured by percentage fall in cardiac rhythm (CR) at 25 mg/kg administered intraperitoneally at 5 h; format: functional, Heart; details: route intraperitoneal
How it was run: (§3)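 Conscious SHR (Okamoto strain), 8 weeks old, male and female, 300–350 g, systolic BP ≥190 mmHg, CR 400–650 beats/min. Given ip or po at 2.5 mL/kg in normal saline or saline with 0.2% (carboxymethyl)cellulose and 1.0% Tween 80. Tail AP and CR recorded by mechanical transduction at 1, 3, 5 and 24 h, five animals per dose. Effect expressed as % fall versus control.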

Rattus norvegicus [14] = assay: Antihypertensive activity in spontaneously hypertensive rats (SHR) measured by percentage fall in arterial pressure (AP) at 25 mg/kg administered intraperitoneally at 5 h; format: functional, Artery; details: route intraperitoneal; how it was run: as §2
Rattus norvegicus [15] = assay: Antihypertensive activity in spontaneously hypertensive rats (SHR) measured by percentage fall in arterial pressure (AP) at 5 mg/kg administered intraperitoneally at 3 h; format: functional, Artery; details: route intraperitoneal; how it was run: as §2
Rattus norvegicus [16] = assay: Antihypertensive activity in spontaneously hypertensive rats (SHR) measured by percentage fall in arterial pressure (AP) at 25 mg/kg administered perorally at 24 h; format: functional, Artery; details: route oral
How it was run: (§4)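 Oral dosing at 2.5 mL/kg to unanesthetized male and female Okamoto-strain SHR (8 weeks old, 300–350 g, systolic pressure ≥190 mmHg, heart rate 400–650 beats/min), five per dose. Vehicle was normal saline or saline with 0.2% (carboxymethyl)cellulose and 1.0% Tween 80. AP measured on the tail by mechanical transduction at set times; expressed as percentage fall from control.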

Rattus norvegicus [17] = assay: Antihypertensive activity in spontaneously hypertensive rats (SHR) measured by percentage fall in cardiac rhythm (CR) at 1 mg/kg administered intraperitoneally at 24 h; format: functional, Heart; details: route intraperitoneal; how it was run: as §2
Rattus norvegicus [18] = assay: Antihypertensive activity in spontaneously hypertensive rats (SHR) measured by percentage fall in cardiac rhythm (CR) at 25 mg/kg administered intraperitoneally at 24 h; format: functional, Heart; details: route intraperitoneal; how it was run: as §2
Rattus norvegicus [19] = assay: Antihypertensive activity in spontaneously hypertensive rats (SHR) measured by percentage fall in cardiac rhythm (CR) at 1 mg/kg administered intraperitoneally at 5 h; format: functional, Heart; details: route intraperitoneal; how it was run: as §2
Rattus norvegicus [20] = assay: Antihypertensive activity in spontaneously hypertensive rats (SHR) measured by percentage fall in arterial pressure (AP) at 5 mg/kg administered intraperitoneally at 24 h; format: functional, Artery; details: route intraperitoneal; how it was run: as §2
Rattus norvegicus [21] = assay: Antihypertensive activity in spontaneously hypertensive rats (SHR) measured by percentage fall in cardiac rhythm (CR) at 1 mg/kg administered intraperitoneally at 3 h; format: functional, Heart; details: route intraperitoneal; how it was run: as §2
Rattus norvegicus [22] = assay: Antihypertensive activity in spontaneously hypertensive rats (SHR) measured by percentage fall in arterial pressure (AP) at 5 mg/kg administered intraperitoneally at 5 h; format: functional, Artery; details: route intraperitoneal; how it was run: as §2
Rattus norvegicus [23] = assay: Antihypertensive activity in spontaneously hypertensive rats (SHR) measured by percentage fall in arterial pressure (AP) at 25 mg/kg administered perorally at 5 h; format: functional, Artery; details: route oral; how it was run: as §4
Rattus norvegicus [24] = assay: Antihypertensive activity in spontaneously hypertensive rats (SHR) measured by percentage fall in cardiac rhythm (CR) at 25 mg/kg administered perorally at 3 h; format: functional, Heart; details: route oral; how it was run: as §3
Rattus norvegicus [25] = assay: Antihypertensive activity in spontaneously hypertensive rats (SHR) measured by percentage fall in arterial pressure (AP) at 25 mg/kg administered intraperitoneally at 24 h; format: functional, Artery; details: route intraperitoneal; how it was run: as §2
Rattus norvegicus [26] = assay: Antihypertensive activity in spontaneously hypertensive rats (SHR) measured by percentage fall in arterial pressure (AP) at 25 mg/kg administered perorally at 3 h; format: functional, Artery; details: route oral; how it was run: as §4
Rattus norvegicus [27] = assay: Antihypertensive activity in spontaneously hypertensive rats (SHR) measured by percentage fall in cardiac rhythm (CR) at 5 mg/kg administered intraperitoneally at 3 h; format: functional, Heart; details: route intraperitoneal; how it was run: as §3
Rattus norvegicus [28] = assay: Antihypertensive activity in spontaneously hypertensive rats (SHR) measured by percentage fall in arterial pressure (AP) at 25 mg/kg administered intraperitoneally at 1 h; format: functional, Artery; details: route intraperitoneal; how it was run: as §2

## NNc1[nH]ncc2c3cc(O)ccc3nc1-2
Rattus norvegicus [1]
  Decrease in blood pressure: 60%
Rattus norvegicus [2]
  Decrease in blood pressure: 56%
Rattus norvegicus [3]
  Decrease in blood pressure: 56%
Rattus norvegicus [4]
  Decrease in blood pressure: 56%
Rattus norvegicus [5]
  Decrease in blood pressure: 44%
Rattus norvegicus [6]
  Decrease in blood pressure: 67%
Rattus norvegicus [7]
  Decrease in blood pressure: 56%
Rattus norvegicus [8]
  Decrease in blood pressure: 33%

## COc1ccc2[nH]c3c(cnn4c(C)nnc34)c2c1
Rattus norvegicus [9]
  Decrease in CR: -5%
Rattus norvegicus [10]
  Decrease in AP: 10%
Rattus norvegicus [11]
  Decrease in AP: No significant values
Rattus norvegicus [12]
  Decrease in CR: No significant values
Rattus norvegicus [13]
  Decrease in CR: 7%
Rattus norvegicus [14]
  Decrease in AP: 8%

## NNc1[nH]ncc2c3cc(OCc4ccccc4)ccc3nc1-2
Rattus norvegicus [15]
  Decrease in AP: 5%
Rattus norvegicus [16]
  Decrease in AP: 5%
Rattus norvegicus [9]
  Decrease in CR: 15%
Rattus norvegicus [10]
  Decrease in AP: 12%
Rattus norvegicus [17]
  Decrease in CR: 9%
Rattus norvegicus [18]
  Decrease in CR: 7%
Rattus norvegicus [19]
  Decrease in CR: 6%
Rattus norvegicus [20]
  Decrease in AP: 7%
Rattus norvegicus [21]
  Decrease in CR: 8%
Rattus norvegicus [22]
  Decrease in AP: 13%
Rattus norvegicus [23]
  Decrease in AP: 10%
Rattus norvegicus [24]
  Decrease in CR: 21%
Rattus norvegicus [13]
  Decrease in CR: 20%
Rattus norvegicus [25]
  Decrease in AP: 7%
Rattus norvegicus [26]
  Decrease in AP: 6%
Rattus norvegicus [14]
  Decrease in AP: 13%
Rattus norvegicus [27]
  Decrease in CR: 16%

## COc1ccc2c(c1)cc1c(NN)nncn12.Cl
Rattus norvegicus [28]
  Decrease in AP: 9%
